Experiments:
Autotaxin [1] = biological target: T1, Autotaxin (Homo sapiens, UniProt Q13822); assay: Inhibition of C-terminal FLAG tagged human recombinant ATX expressed in insect sf9 cells at 10 uM using pNP-TMP as substrate measured every 2 mins for 60 mins by absorbance
Autotaxin [2] = biological target: T1, Autotaxin; assay: Inhibition of C-terminal FLAG tagged human recombinant ATX expressed in insect sf9 cells at 10 uM using FS-3 as substrate measured every 2 mins for 60 mins by FRET assay
Outline: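 10 μM compound with 10 nM human FLAG-fusion ATX in pH 8.0 Tris buffer (30 μM BSA, 1 mM CaCl2, 1 mM MgCl2, 5 mM KCl, 140 mM NaCl) and 1 μM FS-3. Fluorescence at ex 485/em 520 nm read every 2 min for 60 min at 37 °C. Normalized to no-ATX (0%) and ATX without compound (100%). Triplicate.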

Autotaxin [3] = biological target: T1, Autotaxin; assay: Inhibition of C-terminal FLAG tagged human recombinant ATX expressed in insect sf9 cells using FS-3 as substrate measured every 2 mins for 60 mins by FRET assay
Outline: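 Dose response over 0.03 to 30 μM compound, 10 nM human FLAG-fusion ATX, 1 μM FS-3 in pH 8.0 Tris/BSA assay buffer. Fluorescence at 485/520 nm every 2 min for 60 min at 37 °C, normalized to no-ATX and no-compound controls. IC50 by non-linear regression. Triplicate.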

[4] = biological target: T2, Ectonucleotide pyrophosphatase/phosphodiesterase family member 7 (Homo sapiens) (UniProt Q6UWV6); assay: Inhibition of C-terminal FLAG tagged human recombinant NPP7 expressed in insect sf9 cells assessed as remaining enzyme activity response at 10 uM using pNPPC as substrate measured every 2 mins for 1 hr by […]
T2 sequence (whole entry): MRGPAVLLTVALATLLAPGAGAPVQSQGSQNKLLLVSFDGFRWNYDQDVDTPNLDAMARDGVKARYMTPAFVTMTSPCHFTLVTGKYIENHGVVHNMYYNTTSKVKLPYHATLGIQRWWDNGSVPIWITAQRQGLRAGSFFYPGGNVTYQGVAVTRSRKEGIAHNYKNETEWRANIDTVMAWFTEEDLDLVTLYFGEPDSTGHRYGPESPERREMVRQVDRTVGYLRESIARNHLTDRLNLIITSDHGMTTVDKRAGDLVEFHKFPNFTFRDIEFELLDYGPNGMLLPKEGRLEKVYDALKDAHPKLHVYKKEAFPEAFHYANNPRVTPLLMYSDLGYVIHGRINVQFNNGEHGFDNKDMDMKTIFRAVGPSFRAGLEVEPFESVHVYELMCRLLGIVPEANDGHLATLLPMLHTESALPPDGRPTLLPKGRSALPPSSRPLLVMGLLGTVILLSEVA
Outline: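 Human FLAG-fusion NPP7 (10 nM final) with 10 μM compound and 10 μM pNPPC in 50 mM Tris-HCl, 150 mM NaCl, 10 mM taurocholate, pH 8. Absorbance at 405 nm, 37 °C, every 2 min for an hour. Background subtracted. Mean percent of enzyme-only response (no-enzyme = 0%). Triplicate.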

[5] = biological target: T3, Glycerophosphocholine cholinephosphodiesterase ENPP6 (Homo sapiens) (UniProt Q6UWR7); assay: Inhibition of C-terminal FLAG tagged human recombinant NPP6 expressed in insect sf9 cells assessed as remaining enzyme activity response at 10 uM using pNPPC as substrate measured every 2 mins for 1 hr by […]
T3 sequence (whole entry): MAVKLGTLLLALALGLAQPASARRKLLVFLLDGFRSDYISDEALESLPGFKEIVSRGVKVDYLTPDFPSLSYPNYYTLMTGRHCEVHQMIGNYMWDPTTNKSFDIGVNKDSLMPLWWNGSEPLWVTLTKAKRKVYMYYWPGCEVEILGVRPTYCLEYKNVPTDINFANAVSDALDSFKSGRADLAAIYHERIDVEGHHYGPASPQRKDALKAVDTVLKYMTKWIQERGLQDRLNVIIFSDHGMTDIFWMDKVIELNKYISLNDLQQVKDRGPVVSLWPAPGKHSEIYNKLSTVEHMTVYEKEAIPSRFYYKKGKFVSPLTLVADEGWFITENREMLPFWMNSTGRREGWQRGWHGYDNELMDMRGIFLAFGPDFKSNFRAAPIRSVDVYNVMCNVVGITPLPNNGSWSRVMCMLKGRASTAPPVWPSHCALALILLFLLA
Outline: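 Final 10 nM human FLAG-fusion NPP6, 10 μM compound, 10 μM pNPPC in 500 mM NaCl, 100 mM Tris-HCl, 0.05% Triton X-100, pH 9. A405 at 37 °C every 2 min for 1 h. Background absorbance subtracted. Mean percent response relative to enzyme-only control (no-enzyme = 0%). Triplicate.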

Autotaxin [6] = biological target: T1, Autotaxin; assay: Inhibition of C-terminal FLAG tagged human recombinant ATX expressed in insect sf9 cells using pNP-TMP as substrate measured every 2 mins for 60 mins by absorbance
Outline: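 Dose response 0.03 to 30 μM compound against 10 nM human FLAG-fusion ATX with 1 mM pNP-TMP in pH 8.0 Tris/BSA buffer. A405 every 2 min for 60 min at 37 °C, normalized to no-enzyme and uninhibited controls. IC50 by non-linear regression. Triplicate.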

Compound | inhibition (Autotaxin [1]) [%] | inhibition (Autotaxin [2]) [%] | IC50 (Autotaxin [3]) [µM] | Activity [4] [%] | Activity [5] [%] | IC50 (Autotaxin [6]) [µM]
O=C(COc1ccccc1C(F)(F)F)N1CCN(c2ccccc2[N+](=O)[O-])CC1 | 38.2 | 50 | 11.4 | – | – | –
O=C(COc1ccc(Cl)cc1Cl)N1CCN(c2ccc([N+](=O)[O-])cc2)CC1 | – | 51.8 | 3.7 | 103 | 92.2 | –
O=C(COc1ccc(C(F)(F)F)cc1)N1CCN(c2ccc([N+](=O)[O-])cc2)CC1 | 26.6 | 50.2 | 8.1 | – | – | –
O=C(COc1ccc(Cl)cc1)N1CCN(c2ccccc2[N+](=O)[O-])CC1 | 38 | 59.1 | 8.2 | – | – | –
O=C(COc1ccc(F)cc1)N1CCN(c2ccc([N+](=O)[O-])cc2)CC1 | – | 65.4 | 6.4 | – | – | –
CCCCCCCCCCCCCC(=O)NC(CCC(=O)O)C(=O)O (stereo not drawn) | -6.9 | 54.1 | 6 | – | – | –
COc1ccc2c(c1)C(NCc1cc(OC)c(OC)cc1N)CCO2 (stereo not drawn) | 7.5 | 48 | 6.6 | – | – | –
CC(=O)OC1(C(=O)COC(=O)c2ccco2)CC2CCC3C4C=CC(=O)CC4(C)CCC3C2(C)C1 (stereo not drawn) | – | 59.6 to 59.7 | 5.7 | – | – | –
O=C(COc1cccc(F)c1)N1CCN(c2ccc([N+](=O)[O-])cc2)CC1 | – | 63 | 6.6 | – | – | –
O=C(O)c1cccc(N2CCN(C(=O)COc3cccc(F)c3)CC2)c1 | 30.2 | 55.2 | 8.9 | – | – | –
O=C(COc1cccc(C(F)(F)F)c1)N1CCN(c2cccc([N+](=O)[O-])c2)CC1 | 14.3 | 61.9 | 4.6 | – | – | –
O=C(COc1ccc(Cl)cc1Cl)N1CCN(c2cccc([N+](=O)[O-])c2)CC1 | 7.3 | 73.2 | 3.4 | 89.5 | 89.8 | –
O=C(COc1ccc(C(F)(F)F)cc1)N1CCN(c2ccccc2[N+](=O)[O-])CC1 | 44.7 | 72.6 | 4.7 | – | – | 11.3
O=C(O)c1ccccc1N1CCN(C(=O)COc2cc(Cl)cc(Cl)c2)CC1 | 23.4 | 59.8 | 2.2 | 90.2 | 91 | –
O=C(O)c1cccc(N2CCN(C(=O)COc3ccc(Cl)cc3Cl)CC2)c1 | 29.5 | 76.1 | 2.1 | 103 | 95.2 | –
O=C(O)c1cccc(N2CCN(C(=O)COc3cccc(C(F)(F)F)c3)CC2)c1 | 37.9 | 67.1 | 2.2 | 87.3 | 89.2 | –
O=C(COc1cc(Cl)cc(Cl)c1)N1CCN(c2ccccc2[N+](=O)[O-])CC1 | 46.8 | 77.7 | 3 | 99 | 93.4 | 11.4
O=C(O)c1cccc(N2CCN(C(=O)COc3ccc(Cl)cc3)CC2)c1 | 56.6 | 79.8 | 3.7 | 89.2 | 93.4 | 6.2
O=C(COc1ccc(Cl)cc1)N1CCN(c2ccc([N+](=O)[O-])cc2)CC1 | 19.9 | 76 | 2.2 | 114 | 94 | –
O=C(COc1cc(Cl)cc(Cl)c1)N1CCN(c2ccc([N+](=O)[O-])cc2)CC1 | 20.4 | 63 | 2.3 | 93.1 | 95.8 | –

Compound | inhibition (Autotaxin [1]) [%] | inhibition (Autotaxin [2]) [%] | IC50 (Autotaxin [3]) [µM] | Activity [4] [%] | Activity [5] [%] | IC50 (Autotaxin [6]) [µM]
O=C(COc1ccc(Cl)cc1)N1CCN(c2cccc([N+](=O)[O-])c2)CC1 | 23.8 | 62.6 | 5.4 | – | – | –
O=C(O)c1ccc(N2CCN(C(=O)COc3cccc(Cl)c3)CC2)cc1 | 6.8 | 56 | 6.5 | – | – | –
O=C(O)c1cccc(N2CCN(C(=O)COc3ccc(C(F)(F)F)cc3)CC2)c1 | 31.6 | 65 | 7.5 | – | – | –
O=C(O)c1cccc(N2CCN(C(=O)COc3cccc(Cl)c3)CC2)c1 | 37.1 | 80 | 2.6 | 84.3 | 96.4 | –
O=C(COc1cccc(Cl)c1)N1CCN(c2cccc([N+](=O)[O-])c2)CC1 | 17.1 | 62.4 | 5.8 | – | – | –
O=C(COc1ccc(Cl)cc1Cl)N1CCN(c2ccccc2[N+](=O)[O-])CC1 | 37.1 | 69.8 | 4.1 | – | – | –
O=C(O)c1cccc(N2CCN(C(=O)COc3cc(Cl)cc(Cl)c3)CC2)c1 | 56.2 | 54.6 | 7.3 | – | – | 5.2
O=C(O)c1ccccc1N1CCN(C(=O)COc2ccc(C(F)(F)F)cc2)CC1 | 43.7 | 89.1 | 1.8 | 90.5 | 97.6 | –
O=C(O)c1ccccc1N1CCN(C(=O)COc2ccc(Cl)cc2)CC1 | 32.1 | 74.5 | 6 | – | – | –
O=C(O)c1cccc(N2CCN(C(=O)COc3ccccc3C(F)(F)F)CC2)c1 | 23.7 | 51.5 | 8.1 | – | – | –
O=C(COc1cccc(F)c1)N1CCN(c2cccc([N+](=O)[O-])c2)CC1 | 13.3 | 59.8 | 6.2 | – | – | –
O=C(CCCOc1ccc(Cl)cc1Cl)N1CCN(c2ccc([N+](=O)[O-])cc2)CC1 | 27.7 | 65.5 | 4 | 86.3 | 92.2 | –
O=C(O)c1cccc(N2CCN(C(=O)COc3ccc(F)cc3)CC2)c1 | 41.1 | 58.1 | 4.6 | – | – | –
O=C(COc1cccc(Cl)c1)N1CCN(c2ccc([N+](=O)[O-])cc2)CC1 | 15.6 | 70.6 | 4.6 | – | – | –
O=C(O)c1ccc(N2CCN(C(=O)COc3ccc(Cl)cc3)CC2)cc1 | 19.6 | 50.8 | 4.1 | – | – | –
O=C(COc1ccccc1C(F)(F)F)N1CCN(c2cccc([N+](=O)[O-])c2)CC1 | 7.7 | 56.4 | 6.7 | – | – | –
O=C(COc1cccc(C(F)(F)F)c1)N1CCN(c2ccc([N+](=O)[O-])cc2)CC1 | 4.1 | 63.3 | 4.9 | – | – | –
O=C(COc1ccc(C(F)(F)F)cc1)N1CCN(c2cccc([N+](=O)[O-])c2)CC1 | 30.3 | 60.4 | 4.2 | – | – | –
O=C(O)c1cccc(N2CCN(C(=O)COc3ccccc3Cl)CC2)c1 | 11.5 | 42 | – | – | – | –
O=C(COc1ccccc1C(F)(F)F)N1CCN(c2ccc([N+](=O)[O-])cc2)CC1 | -3.7 | 54.6 | 9.2 | – | – | –
